The target in test [1] is Serotonin 2 (5-HT2) receptor (Mus musculus, UniProt Q02152+P34968+P35363). In words: In vitro binding affinity for serotonin 5-hydroxytryptamine (5-HT) 2 receptors. In kind it is protein assay.
In a further test the target is D(2) dopamine receptor (Mus musculus, UniProt P61168). In words: In vitro binding affinity towards dopamine receptor D2.
The target of test [2] is Sigma non-opioid intracellular receptor 1 (Mus musculus, UniProt O55242). In words: In vitro binding affinity for the mouse sigma opioid receptor.
The species entered for another test is Mus musculus. Nature of the test: Oral potency tested by using anti-mescaline test. In kind it is functional. In short, it runs like this: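 Mice; mescaline was given to evoke hallucinogen-type behaviour, and the test compound was dosed orally to antagonise it. Potency is the ED50 in mg/kg po. Some ED50s are the average of three measurements.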

Bounds are passed on as bounds.

Chain of Sigma non-opioid intracellular receptor 1 (O55242 whole entry): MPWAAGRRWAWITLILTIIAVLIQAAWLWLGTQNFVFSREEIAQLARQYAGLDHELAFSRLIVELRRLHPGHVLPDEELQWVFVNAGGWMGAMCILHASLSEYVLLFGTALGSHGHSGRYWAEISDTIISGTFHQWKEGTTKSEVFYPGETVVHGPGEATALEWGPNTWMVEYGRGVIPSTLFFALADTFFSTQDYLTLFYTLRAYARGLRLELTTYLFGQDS
Chain of D(2) dopamine receptor (P61168 whole entry): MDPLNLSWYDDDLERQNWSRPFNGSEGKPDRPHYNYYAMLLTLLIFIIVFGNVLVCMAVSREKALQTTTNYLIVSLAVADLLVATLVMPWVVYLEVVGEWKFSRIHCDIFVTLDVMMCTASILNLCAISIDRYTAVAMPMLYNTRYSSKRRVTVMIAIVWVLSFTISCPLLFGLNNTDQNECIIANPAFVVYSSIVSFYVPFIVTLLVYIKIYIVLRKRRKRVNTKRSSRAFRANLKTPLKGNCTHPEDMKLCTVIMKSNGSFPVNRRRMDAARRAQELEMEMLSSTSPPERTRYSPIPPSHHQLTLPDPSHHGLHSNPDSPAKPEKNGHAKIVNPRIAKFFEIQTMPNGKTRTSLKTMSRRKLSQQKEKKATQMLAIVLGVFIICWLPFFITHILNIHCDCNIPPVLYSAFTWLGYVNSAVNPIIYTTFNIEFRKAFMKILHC

Take `COc1ccc(C(=O)CC2CCN(Cc3ccccc3)CC2)cc1`: the inhibitory constant (Ki) worked out at 313 nM in test [1] and 4 nM in test [2]. On D(2) dopamine receptor, the IC50 was determined as 6070 nM. This molecule returned an ED50 in the test filed under Mus musculus of over 30 mg/kg.
Turning to `COc1ccc(-c2ccc(OCC3CCN(CC4CC4)CC3)cc2)cc1`, the IC50 at D(2) dopamine receptor turned out to be 7220 nM. Besides, the Ki in test [2] amounted to 218 nM.
As for `O=C(CCCN1CCC(C(=O)Cc2ccc(F)cc2)CC1)c1ccc(F)cc1`, the Ki in test [1] amounted to 17 nM; in test [2], 40 nM. This molecule displayed a 50% effective dose (ED50) in the test filed under Mus musculus of 1.9 mg/kg.
`O=C(CC1CCCCN1Cc1ccccc1)c1ccc(F)cc1.O=C(O)/C=C\C(=O)O` (configuration not stated) came in with an IC50 at D(2) dopamine receptor of 3340 nM. Moreover, in test [2], the affinity, expressed as Ki, was 37 nM. In the test listed under Mus musculus, it took a dose of 4.3 mg/kg to reach the 50% effect level (ED50).
On to `CSc1ccc(C(O)CC2CCN(Cc3ccccc3)CC2)cc1` (configuration not stated), for which the Ki in test [1] was over 100 nM; in test [2], 10 nM. For the same molecule, the IC50 at D(2) dopamine receptor amounted to 7630 nM. In the test filed under Mus musculus, this molecule had an ED50 of over 30 mg/kg.
For `O.OC(CC1CCN(CCc2ccccc2)CC1)c1ccc(F)cc1` (configuration not stated), the results for the Ki in test [1] and in test [2] were 101 nM and 7 nM, respectively. This molecule gave a concentration for half-maximal inhibition (IC50) at D(2) dopamine receptor of 806 nM. Also, the ED50 in the test listed under Mus musculus is under 10 mg/kg.
`O.OC(Cc1ccc(F)cc1)C1CCN(CCCc2ccccc2)CC1` (configuration not stated): the results for the Ki in test [1] and in test [2] were 41 nM and 7 nM, respectively. Besides, the IC50 at D(2) dopamine receptor came to 1700 nM.
As for `CC(O)c1ccc(OCC2CCN(CC3CC3)CC2)cc1` (configuration not stated), the IC50 at D(2) dopamine receptor is over 10000 nM. The molecule also displayed an inhibition constant Ki in test [2] of 98 nM.
In turn, `O=C(CC1CCCN(CC2CC2)C1)c1ccc(F)cc1` (configuration not stated) registered a half-inhibitory concentration (IC50) at D(2) dopamine receptor of 185 nM. Besides, in test [2], the affinity corresponds to a Ki of 17 nM. Also, in the test filed under Mus musculus, the ED50 was 1.3 mg/kg.
The matching figures for `O=C(CC1CCCN(Cc2ccccc2)C1)c1ccc(F)cc1` (configuration not stated): 34 nM, 14 nM and 1.1 mg/kg.
With `CC1CC1CN1CCC(COc2ccc(F)cc2)CC1.O=C(O)/C=C\C(=O)O` (configuration not stated), the inhibition constant Ki was 24 nM in test [1] and 5 nM in test [2]. In addition, the half-inhibitory concentration (IC50) on D(2) dopamine receptor amounted to 945 nM. The same molecule registered an ED50 in the test filed under Mus musculus of over 10 mg/kg.
For the molecule `Nc1ccc(C(=O)CC2CCN(CC3CC3)CC2)cc1.O`, the IC50 at D(2) dopamine receptor is over 10000 nM. Moreover, the inhibition constant (Ki) in test [2] is 146 nM. Further, in the test listed under Mus musculus, the 50% effect level (ED50) was put at a dose of 10 mg/kg.
`OC(CC1CCN(CCC2CC2)CC1)c1ccc(F)cc1` (configuration not stated) came in with an IC50 at D(2) dopamine receptor of over 10000 nM. Further, the inhibition constant Ki in test [2] was found to be 155 nM.
Consider `FC(F)(F)c1ccc(OCC2CCN(Cc3ccccc3)CC2)cc1`, for which the results for the inhibition constant Ki in test [1] and in test [2] were 350 nM and 2 nM, respectively. On D(2) dopamine receptor, the IC50 turned out to be 1930 nM. For the same molecule, the median effective dose (ED50) in the test listed under Mus musculus turned out to be 6 mg/kg.
For the molecule `O=C(CC1CCN(Cc2ccc(C(F)(F)F)cc2)CC1)c1ccc(F)cc1`, the Ki in test [1] was 6 nM; in test [2], 3 nM. Further, at D(2) dopamine receptor, the concentration for half-maximal inhibition (IC50) is 195 nM. This molecule also had a median effective dose (ED50) in the test filed under Mus musculus of 1.8 mg/kg.
Turning to `c1cc(OCC2CCN(CC3CC3)CC2)ccn1`, on D(2) dopamine receptor, the IC50 was over 10000 nM. The same molecule came in with a Ki in test [2] of 175 nM.
For `O=C(Cc1ccc(F)cc1)CC1CCN(Cc2ccccc2)CC1.O=C(O)/C=C\C(=O)O`, the values for the inhibition constant (Ki) in test [1] and in test [2] were 316 nM and 3 nM, respectively. At D(2) dopamine receptor, this molecule returned a concentration for half-maximal inhibition (IC50) of 1100 nM. The molecule further displayed an ED50 in the test filed under Mus musculus of over 30 mg/kg.
Taken in the same sequence, the figures for `C[S+]([O-])c1ccc(C(=O)CC2CCN(Cc3ccccc3)CC2)cc1.O` (configuration not stated) were 204 nM, 53 nM, over 10000 nM and over 30 mg/kg.
As for `O=C(CC1CCN(CCc2ccc(F)cc2)CC1)c1ccc(F)cc1`, the results for the inhibition constant Ki in test [1] and in test [2] were 10 nM and 7 nM, respectively. The IC50 on D(2) dopamine receptor is 57 nM. In the test listed under Mus musculus, this molecule displayed a median effective dose (ED50) of 0.13 mg/kg.
`COc1ccc(CN2CCC(COc3ccc(F)cc3)CC2)cc1.O.O=C(O)/C=C\C(=O)O` gave an IC50 on D(2) dopamine receptor of 1340 nM. The molecule further had a Ki in test [2] of 30 nM. This molecule also registered an ED50 in the test filed under Mus musculus of 6.5 mg/kg.
On to `O=C(CC1CCN(Cc2ccccc2)CC1)c1ccc(-c2ccccc2)cc1`, for which the Ki was over 100 nM in test [1] and 33 nM in test [2]. The molecule further yielded an IC50 at D(2) dopamine receptor of 3010 nM. Also, in the test listed under Mus musculus, the 50% effect level (ED50) was put at a dose of 30 mg/kg.
Taken in the same sequence, the figures for `CC(=O)c1ccc(OCC2CCN(CC3CC3)CC2)cc1` were over 1000 nM, 9 nM, 539 nM and over 30 mg/kg.
In turn, `[O-][S+](CC1CCN(CCC2CC2)CC1)c1ccc(F)cc1` (configuration not stated) had a half-inhibitory concentration (IC50) on D(2) dopamine receptor of over 10000 nM. The molecule also registered a Ki in test [2] of 310 nM.
Molecule `CN(C)S(=O)(=O)c1ccc(OCC2CCN(CC3CC3)CC2)cc1` registered an inhibitory constant (Ki) in test [2] of over 10000 nM.
As for `O.c1ccc(CN2CCC(COc3ccc4ccccc4c3)CC2)cc1`, the inhibition constant (Ki) in test [1] came to 173 nM; in test [2] it was 6 nM. Besides, the IC50 at D(2) dopamine receptor amounted to 1020 nM. This molecule also displayed a median effective dose (ED50) in the test filed under Mus musculus of over 30 mg/kg.
Taken in the same sequence, the figures for `Cl.Fc1ccc(OCC2CCN(CC3CC3)CC2)cc1F` were 41 nM, 2 nM, 2840 nM and 4.5 mg/kg.
On D(2) dopamine receptor, `c1cnc(OCC2CCN(CC3CC3)CC2)nc1` gave a half-inhibitory concentration (IC50) of 4440 nM. The inhibition constant (Ki) in test [2] came to 347 nM.
For the molecule `Cl.c1ccc(OCC2CCN(CC3CC3)CC2)nc1`, the Ki in test [1] came to 1378 nM; in test [2] it was 44 nM. Further, the IC50 at D(2) dopamine receptor worked out at 4670 nM. Besides, in the test filed under Mus musculus, the 50% effective dose (ED50) was over 30 mg/kg.
Taken in the same sequence, the figures for `Cl.O=[N+]([O-])c1ccc(OCC2CCN(Cc3ccccc3)CC2)cc1` were 272 nM, 5 nM, 4390 nM and 14 mg/kg.
Regarding `Cl.Fc1ccc(OCCC2CCN(Cc3ccccc3)CC2)cc1.O`, the Ki in test [1] is under 100 nM; in test [2], 4 nM. The same molecule showed a concentration for half-maximal inhibition (IC50) on D(2) dopamine receptor of 114 nM. Moreover, the ED50 in the test filed under Mus musculus was found to be 16 mg/kg.
The matching figures for `Br.CN(C)c1ccc(C(=O)CC2CCN(CC3CC3)CC2)cc1.O`: 559 nM, 33 nM, over 10000 nM and 30 mg/kg.
Taken in the same sequence, the figures for `Cl.OC(CC1CCN(Cc2ccccc2)CC1)c1ccc(C(F)(F)F)cc1` (configuration not stated) were over 100 nM, 6 nM, over 10000 nM and over 30 mg/kg.
For the molecule `Cl.Oc1ccc(CN2CCC(COCc3ccc(F)cc3)CC2)cc1`, the Ki in test [1] came to 500 nM; in test [2] it was 7 nM. The IC50 at D(2) dopamine receptor stood at 3130 nM. Moreover, the 50% effective dose (ED50) in the test listed under Mus musculus is over 10 mg/kg.
`Cl.OC(Cc1ccccc1)C1CCN(Cc2ccccc2)CC1` (configuration not stated): the inhibitory constant (Ki) was determined as 1603 nM in test [1] and 18 nM in test [2]. For the same molecule, the IC50 at D(2) dopamine receptor was 8300 nM. The ED50 in the test filed under Mus musculus was under 10 mg/kg.
Taken in the same sequence, the figures for `Cl.Fc1ccc(COCC2CCN(Cc3ccc(OCc4ccccc4)cc3)CC2)cc1` were under 100 nM, 27 nM, 773 nM and under 30 mg/kg.
Take `CSc1ccc(OCC2CCN(CC3CC3)CC2)cc1.Cl`: the Ki stood at 114 nM in test [1] and 7 nM in test [2]. This molecule showed an IC50 on D(2) dopamine receptor of 1980 nM. The median effective dose (ED50) in the test filed under Mus musculus was over 30 mg/kg.
Turning to `Fc1ccc(COCC2CCN(CCCc3ccccc3)CC2)cc1`, at D(2) dopamine receptor, the IC50 is over 10000 nM. Besides, the inhibitory constant (Ki) in test [2] amounted to 304 nM.
Regarding `COc1ccc(OCC2CCN(CC3CC3)CC2)cc1.Cl.O`, the inhibition constant Ki in test [1] is over 100 nM; in test [2] it was 18 nM. This molecule also yielded a half-maximal inhibitory concentration (IC50) on D(2) dopamine receptor of over 10000 nM. The ED50 in the test listed under Mus musculus was over 30 mg/kg.
The matching figures for `COC(=O)c1ccc(CN2CCC(COCc3ccc(F)cc3)CC2)cc1.Cl`: 313 nM, 7 nM, 1980 nM and over 10 mg/kg.

The values above are taken from ChEMBL document CHEMBL1125363, “Novel piperidine sigma receptor ligands as potential antipsychotic drugs” (J Med Chem, 1992).
